UCH37 DUB inh = inhibitors of human UCH37 deubiquitinase, primary screen, biochemical, Ub-AMC cleavage, fluorescence | Ubiquitin carboxyl-terminal hydrolase isozyme L5 (Homo sapiens), Q9Y5K5 | purified proteasome/UCH37 | inhibition, % (test concentration not listed) | 0.33% of 330,000 active | AID 588478, 2011;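 active = mean inhibition over replicate wells above about 20%, limit read from the data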;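 also: 0% = compound-free wells with enzyme and 100% = wells lacking proteasome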
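Material: Human UCH37 enzyme supplied as purified proteasome complex | Schedule: 30 min compound-proteasome preincubation then 25 min substrate reaction, room temperature | Detection: AMC fluorescence from Ub-AMC cleavage, excitation 355 nm, emission 460 nm | Benchmarks: Wells without proteasome as full block, compound-free enzyme plus substrate as uninhibited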
GASC-1 inh = inhibitors of GASC-1 histone demethylase, primary screen, biochemical, fluorescence, DELFIA europium. GST-JMJD2C(1-420) H3K9me3 demethylation. inhibition, % at 2.35 µM. 0.069% of 330,000 active;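 active = more than half of a compound's replicate wells show inhibition beyond 50%, single wells judged on their own value; inconclusive = some, but no more than half, of replicates pass 50% inhibition; inactive = no replicate passes 50% inhibition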;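 also: signal counts dimethyl H3K9 product captured on neutravidin plate; 0% = median of DMSO wells and 100% = 0.3 times that DMSO median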
Target sequence (Q9H3R0 1-420 limits assumed): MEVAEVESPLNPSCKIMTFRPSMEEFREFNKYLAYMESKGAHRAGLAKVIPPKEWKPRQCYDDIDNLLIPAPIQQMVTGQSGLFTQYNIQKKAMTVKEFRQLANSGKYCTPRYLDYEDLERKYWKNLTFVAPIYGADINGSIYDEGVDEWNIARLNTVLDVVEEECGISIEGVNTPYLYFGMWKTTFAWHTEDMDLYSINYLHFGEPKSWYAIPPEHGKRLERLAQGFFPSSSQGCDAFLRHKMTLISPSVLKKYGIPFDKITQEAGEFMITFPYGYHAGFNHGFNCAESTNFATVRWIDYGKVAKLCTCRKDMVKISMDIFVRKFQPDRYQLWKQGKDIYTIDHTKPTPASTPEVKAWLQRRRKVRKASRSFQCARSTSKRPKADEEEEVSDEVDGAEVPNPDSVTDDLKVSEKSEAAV
APOBEC3A inh = APOBEC3A ssDNA deaminase inhibitors, primary screen, selectivity assay for APOBEC3G inhibitor project, biochemical, FAM/TAMRA oligo cleavage fluorescence; DNA dC->dU-editing enzyme APOBEC-3A (Homo sapiens), P31941; recombinant A3A, FAM/TAMRA ssDNA deamination fluorescence; inhibition, % at 20 µM; 0.41% of 330,000 active; AID 493011, 2011;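 active = at least 40% inhibition at 20 µM here, with at most 30% in a related deaminase screen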;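 also: plate controls were A3A with DMSO for no effect and wells lacking A3A enzyme for full effect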
Target sequence (P31941 whole entry, looked up): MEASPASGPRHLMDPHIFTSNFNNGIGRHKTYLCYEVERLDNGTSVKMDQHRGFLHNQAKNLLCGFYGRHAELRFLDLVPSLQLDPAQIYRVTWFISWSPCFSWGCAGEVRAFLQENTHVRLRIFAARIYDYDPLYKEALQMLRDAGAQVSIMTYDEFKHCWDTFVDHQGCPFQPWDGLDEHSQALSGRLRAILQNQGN
A3G deaminase = APOBEC3G DNA deaminase inhibitors, primary screen, biochemical, fluorescence, single-stranded DNA substrate, uHTS | DNA dC->dU-editing enzyme APOBEC-3G (Homo sapiens), Q9HC16 | recombinant A3G, ssDNA deamination FAM/TAMRA fluorescence | inhibition, % at 20 µM | 0.28% of 330,000 active | AID 493012, 2011;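 active = inhibition of at least 40% at 20 µM, with no more than 30% in the related APOBEC3A deaminase screen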;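 also: plate controls were DMSO wells with A3G for no effect and wells lacking A3G enzyme for full effect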
UCH37 confirm = retest of human UCH37 deubiquitinase inhibitors, confirmation, biochemical, Ub-AMC cleavage rate, fluorescence. shares compounds with UCH37 DUB inh. Proteasome-bound UCH37. inhibition, % at 20 µM. 27% of 480 active;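 active = average inhibition over replicates above about 50%, so the earlier screening hit is confirmed, limit read from the data; inactive = the rest, counted as false positives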;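 also: based on cleavage rate fitted by regression over a 30 min kinetic read; 0% = proteasome plus Ub-AMC and 100% = Ub-AMC without proteasome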
An asterisk follows results filed as active; ? = inconclusive; . = not tested or not shown. Only some compounds are listed: those with a hit (about 0.97% of all), similar ones and a draw of the others.

SMILES | UCH37 DUB inh | GASC-1 inh | APOBEC3A inh | A3G deaminase | UCH37 confirm
COc1ccc(C=NNC(=O)c2nc(Cl)c(Cl)c(N)c2Cl)cc1COc1ccccc1F | -205 | . | . | . | .
CCOC(=O)/C=C(\C)Sc1cc(O)c2ccccc2c1O | 81* | . | . | . | 82*
O=C(O)CN1C(=O)/C(=C\c2cc(Br)ccc2OCc2ccc(F)cc2)SC1=S | 27* | -5 | -1 | -2 | 69*
CCCCNC(=O)c1ccc(Cn2c(=S)[nH]c3c([nH]c4ccc(OC)cc43)c2=O)cc1 | -2 | 1 | -3 | -9 | .
COc1ccc(C=Nn2c(C)nc3ccccc3c2=O)cc1 | 4 | . | . | . | .
CN(C)/C=C/C1=C([N+](=O)[O-])C(c2cccc([N+](=O)[O-])c2)NC(=O)N1 (stereo not given) | 27* | -5 | 2 | 3 | 21
CCN1/C(=C/C=C/c2oc3ccc(-c4ccccc4)cc3[n+]2CC)Oc2ccc(-c3ccccc3)cc21 | 35* | 8 | 1 | -13 | 76*
Cc1ccc(SC2=C(Sc3ccc(C)cc3)C(=O)c3ccccc3C2=O)cc1 | 52* | 13 | 3 | -4 | 29
CCCCCc1ccc(-c2cn(Cc3ccc(C)cc3)nn2)cc1 | 35* | 8 | 3 | -4 | 2
O=C1C2C3CCCC3=C3CCCC3C2C(=O)N1c1ccc(F)cc1 (stereo not given) | 32* | 1 | -2 | -5 | 53*
Cc1c(C(=O)NN=Cc2cccc(O)c2)nnn1-c1nonc1N | 6 | . | . | . | .
C/C(=C\C(=O)C(F)(F)F)Nc1ccc(C(F)(F)F)cc1 | 46* | 7 | -4 | -7 | 6
COc1cc(Cl)c(NC2=CC(=O)C(=O)c3ccccc32)c(OC)c1 | 54* | 35 | -2 | 6 | 15
Cc1ccccc1-n1c(-c2ccc(Br)o2)n[nH]c1=S | 3 | 1 | -1 | 27 | .
O=c1cc(-c2ccc(O)cc2)oc2c(C3O[C@H](CO)[C@@H](O)[C@H](O)[C@H]3O)c(O)cc(O)c12 (stereo not given in full) | 7 | . | 0 | -1 | .
O=C1NC(=O)C(=Cc2ccccc2[N+](=O)[O-])S1 | 86* | . | . | . | 99*
COc1ccc(Cl)cc1NC(=O)C(=O)NN=Cc1cc(C)n(-c2ccc(C)cc2)c1C | -16 | . | . | . | .
CCOc1ccccc1NC(=O)CSc1c(C)n[nH]c1C | 36* | 0 | -2 | -4 | 8
CCc1ccccc1NC(=O)C1CCN(C(=O)c2cccs2)CC1 | 2 | -17 | -2 | 0 | .
Cn1c(SCC(=O)Nc2ccc3[nH]c(=O)[nH]c3c2)nnc1-c1ccccc1 | 4 | 2 | 2 | -3 | .
Cc1ccc(OCCC(=O)Nc2ccc(F)c(Cl)c2)cc1 | 2 | -2 | -1 | -5 | .
O=[N+]([O-])c1cc(Br)c(O)c(C=NNc2nc3ccccc3s2)c1 | 3 | . | . | . | .
CSCCC(NC(=O)c1cccc(S(=O)(=O)N2CCN(C(C)=O)CC2)c1)c1nc2ccccc2[nH]1 (stereo not given) | 2 | . | . | . | .
Cc1ccc(OCC(=O)NN=C/C=C/c2ccco2)cc1 | 4 | . | . | . | .
C=CCNC1=C(Cl)C(=O)c2ccccc2C1=O | 15 | -8 | -1 | -8 | .
SMILES | UCH37 DUB inh | GASC-1 inh | APOBEC3A inh | A3G deaminase | UCH37 confirm
Cc1cccc(NC(=O)CN2C(=O)S/C(=C\c3ccc(O)c([N+](=O)[O-])c3)C2=O)c1 | 16 | -8 | 2 | -2 | .
CCOc1cccc(C=NNC(=S)Nc2ccccc2[N+](=O)[O-])c1O | 49* | . | . | . | 14
CC(C)[n+]1ccn(C2=C([O-])c3ccccc3C(=O)/C2=N\S(=O)(=O)c2ccccc2)c1 | 39* | -53 | 5 | 3 | 23
O=C(COC(=O)c1cccc([N+](=O)[O-])c1)NCc1ccc2c(c1)OCO2 | 2 | -2 | 3 | -5 | .
CCn1c(NC2CCCCC2)nc2ccccc21 | -2 | 11 | 0 | 0 | .
CCOc1c(O)ccc(/C=C2\SC(=S)NC2=O)c1[N+](=O)[O-] | 59* | -2 | 8 | 14 | 63*
COc1ccc(C(=O)NN=Cc2ccoc2)cc1 | 2 | . | . | . | .
CC(CC1CC(COCC(C)C)OC1=O)=NNC(N)=S (stereo not given) | 4 | . | . | . | .
O=C(NN=Cc1cc2c(cc1Cl)OCO2)c1ccccn1 | -8 | . | . | . | .
O=C1C(Nc2cccc(O)c2)=C(N2CCCCC2)C(=O)c2ccccc21 | 31* | 3 | 0 | -5 | 35
CCCCCc1ccc(OCCCC[n+]2ccc(C)cc2)c(CCCCC)c1 | 29* | 4 | -3 | -9 | 43
CC1(C)Cc2ccccc2C(c2cc3ccccc3oc2=O)=N1 | 36* | -1 | -16 | -5 | -4
O=C(Cn1cc(C=NO)c2ccccc21)N1CCOCC1 | 3 | . | . | . | .
NS(=O)(=O)c1ccc(N=Nc2c[nH]c(=O)c(O)c2)cc1 | 33* | 12 | 12 | 11 | 40
COc1ccc(N2C(=O)[C@@H]3[C@H](C2=O)[C@H]2c4ccccc4C=CN2[C@@H]3C(C)=O)cc1 | 37* | 9 | . | . | -2
O=[N+]([O-])c1ccc(N=Nc2ccc(O)cc2O)cc1 | 25* | -9 | 8 | 5 | 46
O=C(O)c1ccc(NC2=CC(=NS(=O)(=O)c3ccccc3)c3ccccc3C2=O)cc1 | 95* | . | . | . | 98*
CN(C)c1ccc(/C=C/c2ccc3ccccc3[n+]2C)cc1 | 25* | -16 | 27 | 21 | 30
Cc1ccc(Cn2cc(C=NNC(=O)Cc3nnc(NC(=O)c4ccc(C)cc4)s3)c3ccccc32)cc1 | 1 | . | . | . | .
CCOC(=O)c1c(-c2ccc(-c3ccccc3)cc2)csc1NC(=O)CNCCN(C)C | 25* | -14 | -3 | -7 | 84*
CNC(=O)OCc1cccc(COC(=O)NC)n1 | 35* | 6 | 0 | -2 | 21
CC1=C(C(=O)OCc2ccccc2)C(c2ccccc2Cl)NC(=O)N1CCCC(=O)O (stereo not given) | 41* | -19 | -4 | -13 | 9
O=C1Cc2ccccc2C(=O)N1Cc1cccc(Cl)c1 | 34* | -3 | . | . | 17
Cc1cc(C)c(Nc2cc(S(=O)(=O)O)c(N)c3c2C(=O)c2ccccc2C3=O)c(C)c1 | 34* | 17 | . | . | 93*
O=C1C(C2=C(O)c3ccccc3C2=O)=Nc2ccccc21 | 85* | 10 | -1 | -7 | 103*
CCOc1ccc(C2/C(=C(\O)c3cccc(OC)c3)C(=O)C(=O)N2c2cc(C)on2)cc1OC (stereo not given) | 49* | 7 | 2 | 1 | 26
O=C(CCN1C(=O)/C(=C/c2cccs2)SC1=S)Nc1ccc(C(=O)O)c(O)c1 | 26* | 35 | 4 | 3 | 18
O=C(NN=Cc1cccnc1)c1ccccc1Br | 6 | . | . | . | .

Source: PubChem BioAssay
